# Results published in ChEMBL document CHEMBL1147518, “Hydroxytriamides as potent gamma-secretase inhibitors” (Bioorg Med Chem Lett, 2004).
# Legend:
# Gamma-secretase [1] = assay: Inhibition of gamma-secretase activity in H4 human neuroglioma cells by measuring amyloid beta production; assay type: cell-based
# In short: (§1)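 H4 human neuroglioma cells expressing HPLAP-βAPP164SFAD, grown in high-glucose DMEM with 10% FBS, pen-strep, 2 mM glutamine and geneticin, plated in 96 wells; after attachment, medium swapped for Ultraculture containing compound (1% DMSO final), overnight incubation. Aβ1-40 in conditioned medium measured by sandwich ELISA (C-terminal Aβ40-specific capture, HRP N-terminal detection, TMB/phosphoric acid). Means of two experiments, 16 data points each.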
# Gamma-secretase [2] = assay: Inhibition of gamma-secretase activity in H4 human neuroglioma cells by measuring amyloid beta production; Inactive; assay type: cell-based; in short: as §1
Compound,IC50 (Gamma-secretase [1]),IC50 (Gamma-secretase [2])
CCCCN(C)C(=O)[C@H](CC1CCCCC1)NC(=O)[C@H](CC(C)C)NC(=O)Cc1ccccc1,17 nM,–
CCCCN(C)C[C@H](CC1CCCCC1)NC(=O)[C@H](CC(C)C)NC(=O)Cc1ccccc1,1700 nM,–
CCCCN(C)C(=O)[C@H](CC1CCCCC1)NC[C@H](CC(C)C)NC(=O)[C@@H](O)c1ccccc1,> 2500 nM,–
CCCCN(CC)C(=O)[C@H](CC1CCCCC1)NC(=O)[C@H](CC(C)C)NC(=O)Cc1ccccc1,55 nM,–
CCCCN(C)C(=O)[C@H](CC1CCCCC1)NC(=O)[C@H](CC(C)C)NC(=O)/C=C/c1ccccc1,> 2600 nM,–
CCCCN(C)C(=O)[C@H](CC1CCCCC1)NC(=O)[C@@H](CC(C)C)NC(=O)Cc1cc(F)cc(F)c1,–,> 2500 nM
CCCCN(C)C(=O)[C@H](CC1CCCCC1)NC(=O)[C@H](CC(C)C)NC(=O)Cc1ccc(F)cc1,36 nM,–
CCCCN(C)C(=O)[C@H](CC1CCCCC1)NC(=O)[C@H](CC(C)C)NC(=O)Cc1cccc(F)c1,20 nM,–
CCCCN(C)C(=O)[C@H](CC1CCCCC1)NC(=O)CNC(=O)Cc1cc(F)cc(F)c1,300 nM,–
CC(C)CNC(=O)[C@H](CC1CCCCC1)NC(=O)[C@H](CC(C)C)NC(=O)Cc1ccccc1,150 nM,–
CCCCN(C)C(=O)[C@H](CC1CCCCC1)NC(=O)[C@H](CC(C)C)NC(=O)[C@H](OC)c1ccccc1,> 2500 nM,–
CC(C)C[C@H](NC(=O)Cc1ccccc1)C(=O)N[C@@H](CC1CCCCC1)C(=O)N(C)Cc1ccccc1,39 nM,–
CCCCN(C)C(=O)[C@H](CC(=O)O)NC(=O)[C@H](CC(C)C)NC(=O)Cc1cc(F)cc(F)c1,–,> 2500 nM
CCCCN(C)C(=O)[C@H](CC1CCCCC1)NC(=O)[C@H](CC(C)C)NC(=O)Cc1ccc(N)cc1,1100 nM,–
CCCCN(C)C(=O)[C@H](CC1CCCCC1)NC(=O)[C@H](CC(C)C)NC(=O)[C@](C)(O)c1ccccc1,> 2500 nM,–
CCCCN(C)C(=O)[C@H](CC1CCCCC1)NC(=O)[C@H](CC(C)C)NC(=O)c1ccccc1,3200 nM,–
CCCCN(C)C(=O)[C@H](CC1CCCCC1)NC(=O)[C@H](C)NC(=O)Cc1cc(F)cc(F)c1,32 nM,–
CCCCN(C)C(=O)[C@H](CC1CCCCC1)NC(=O)[C@H](CC(C)C)NC(=O)Cc1cccc(C)c1,454 nM,–
CCOC(=O)[C@H](CC1CCCCC1)NC(=O)[C@H](CC(C)C)NC(=O)Cc1ccccc1,900 nM,–
CCCCN(C)C(=O)[C@H](CC1CCCCC1)NC(=O)[C@H](CC(C)C)NC(=O)C(O)(O)c1ccccc1,1 nM,–
CC(C)CC[C@@H](O)[C@H](CC1CCCCC1)NC(=O)[C@H](CC(C)C)NC(=O)Cc1ccccc1,1200 nM,–
CCCCN(C)C(=O)[C@H](CC1CCCCC1)NC(=O)[C@@H]1CCCCN1C(=O)[C@@H](O)c1ccccc1,> 2500 nM,–
CON(C)C(=O)[C@H](CC1CCCCC1)NC(=O)[C@H](CC(C)C)NC(=O)Cc1ccccc1,130 nM,–

Compound,IC50 (Gamma-secretase [1]),IC50 (Gamma-secretase [2])
CCCCN(C)C(=O)[C@H](CC1CCCCC1)NC(=O)[C@H](CC(C)C)NC(=O)[C@](C)(OC)c1ccccc1,> 2500 nM,–
CCCCN(C)C(=O)[C@H](CC1CCCCC1)NC(=O)[C@H](CC(C)C)NC(=O)Cc1cccc(N)c1,> 2500 nM,–
CCCCNC(=O)[C@H](CC1CCCCC1)NC(=O)[C@H](CC(C)C)NC(=O)Cc1ccccc1,240 nM,–
CC(C)C[C@H](NC(=O)Cc1ccccc1)C(=O)N[C@@H](CC1CCCCC1)C(=O)N1CCCCC1,50 nM,–
CCCCN(C)C(=O)[C@H](CC1CCCCC1)NC(=O)[C@H](CC(C)C)NC(=O)[C@@](C)(OC)c1ccccc1,> 2500 nM,–
CCCCN(C)C(=O)[C@@H]1Cc2ccccc2CN1C(=O)[C@H](CC(C)C)NC(=O)[C@@H](O)c1ccccc1,66 nM,–
CCCCN(C)C(=O)[C@H](CC1CCCCC1)NC(=O)[C@H](CC(C)C)NC(=O)CCc1ccccc1,160 nM,–
CCCCN(C)C(=O)[C@H](CC1CCCCC1)NC(=O)[C@H](CC(C)C)NC(=O)Cc1cc(OC)cc(OC)c1,800 nM,–
CCCCN(C)C(=O)[C@H](CC1CCCCC1)NC(=O)[C@H](CC(C)C)NC(=O)Cc1cccc(Cl)c1,52 nM,–
CC(C)C[C@H](NC(=O)Cc1ccccc1)C(=O)N[C@@H](CC1CCCCC1)C(=O)N(C)CC(C)C,13 nM,–
CCCCN(C)C(=O)[C@H](CC1CCCCC1)NC(=O)[C@H](CC(C)C)NC(=O)[C@H](O)c1ccccc1,240 nM,–
CCCCN(C)C(=O)[C@H](CC1CCCCC1)NC(=O)[C@H](CC(C)C)NC(=O)Cc1cccc(OC)c1,480 nM,–
CCCCN(C)C(=O)[C@H](CC1CCCCC1)NC(=O)[C@H](CC(C)C)NC(=O)Cc1ccccc1F,280 nM,–
CC(C)C[C@H](NC(=O)Cc1ccccc1)C(=O)N[C@@H](CC1CCCCC1)C(=O)N(C)C,102 nM,–
CCCCN(C)C(=O)[C@H](CC1CCCCC1)NC(=O)[C@H](CC(C)C)NC(=O)[C@@H](OC)c1ccccc1,2000 nM,–
CC(C)CCC(=O)[C@H](CC1CCCCC1)NC(=O)[C@H](CC(C)C)NC(=O)Cc1ccccc1,300 nM,–
CC(C)C[C@H](NC(=O)Cc1ccc2ccccc2c1)C(=O)N[C@@H](CC1CCCCC1)[C@H](O)Cc1ccccc1C(=O)NC(C)(C)C,4.7 nM,–
CCCCN(C)C(=O)[C@@H](CC1CCCCC1)NC(=O)[C@H](CC(C)C)NC(=O)Cc1ccccc1,1000 nM,–
CCCCN(C)C(=O)[C@H](CC1CCCCC1)NC(=O)[C@@H]1CCCN1C(=O)Cc1cc(F)cc(F)c1,–,> 2500 nM
CCCCN(C)C(=O)[C@H](CC1CCCCC1)NC(=O)[C@H](CC(C)C)NC(=O)Cc1cc(C(F)(F)F)cc(C(F)(F)F)c1,408 nM,–
CCCCN(C)C(=O)[C@H](CCCCN)NC(=O)[C@H](CC(C)C)NC(=O)Cc1cc(F)cc(F)c1,–,> 2500 nM
COC(=O)[C@H](CC1CCCCC1)NC(=O)[C@H](CC(C)C)NC(=O)Cc1ccccc1,800 nM,–
CCCCN(C)C(=O)[C@H](CC1CCCCC1)NC(=O)[C@H](Cc1ccccc1)NC(=O)Cc1cc(F)cc(F)c1,2400 nM,–
